Calls of active or inactive are those of the source. The rule behind the calls is not given here.
How the values were obtained:
Plasmodium falciparum [1] = assay: Antiplasmodial activity against chloroquine-resistant Plasmodium falciparum W2 as LDH activity after 48 hrs; format: functional, organism-based; conditions: W2, 48 h
Method in brief: (§1)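 Asynchronous P. falciparum cultures (2% hematocrit, 2% parasitemia) were exposed to compound dilutions prepared in DMSO. They were incubated 48 h at 37 °C in a humidified chamber under 90% N2, 5% CO2, 5% O2. Growth was read as parasite lactate dehydrogenase activity using Malstat reagent. Medium-only and erythrocyte-only wells were included, with chloroquine and artemisinin as positive and DMSO as negative controls.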

Leishmania donovani = assay: Antileishmanial activity against Leishmania donovani promastigotes after 72 hrs by Alamar blue assay; format: functional, organism-based
Method in brief: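 L. donovani promastigote culture at 2 × 10⁶ cells/mL given diluted compounds, incubated 72 h at 26 °C; growth read by Alamar blue. Pentamidine and amphotericin B as reference agents; IC50 computed from growth inhibition curve.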

[2] = target: T1, Cysteine protease falcipain-3 (Plasmodium falciparum, UniProt Q9NBA7); assay: Inhibition of Plasmodium falciparum recombinant falcipain-3
T1 sequence (Q9NBA7 whole entry): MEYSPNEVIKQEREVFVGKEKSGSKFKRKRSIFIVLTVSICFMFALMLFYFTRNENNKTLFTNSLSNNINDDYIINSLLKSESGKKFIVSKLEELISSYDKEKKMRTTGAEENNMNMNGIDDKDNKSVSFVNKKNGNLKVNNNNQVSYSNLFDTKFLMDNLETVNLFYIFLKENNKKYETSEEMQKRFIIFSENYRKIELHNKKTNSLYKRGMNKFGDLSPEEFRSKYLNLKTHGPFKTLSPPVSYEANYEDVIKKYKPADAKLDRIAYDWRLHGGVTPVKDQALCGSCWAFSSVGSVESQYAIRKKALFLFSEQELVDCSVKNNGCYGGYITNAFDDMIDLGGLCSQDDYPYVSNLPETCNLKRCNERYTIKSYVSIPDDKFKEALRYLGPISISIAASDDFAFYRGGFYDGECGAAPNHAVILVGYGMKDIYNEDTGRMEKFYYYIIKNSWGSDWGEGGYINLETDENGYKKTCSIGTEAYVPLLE
Method in brief: (§2)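 Equal amounts of recombinant enzyme preincubated 30 min at room temperature with serial inhibitor dilutions from DMSO stocks (DMSO at most 1% in assay) in 100 mM sodium acetate pH 5.5, 10 mM dithiothreitol. Z-Leu-Arg-AMC then added to 25 μM final; fluorescence followed 15 min at room temperature. IC50 taken from percent activity versus concentration plots.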

Plasmodium falciparum [3] = assay: Antiplasmodial activity against chloroquine-sensitive Plasmodium falciparum D6 after 48 hrs as LDH reporter activity; format: functional, organism-based; conditions: D6, 48 h; method in brief: as §1
Falcipain 2 = target: T2, Falcipain 2 (Plasmodium falciparum, UniProt Q9N6S8); assay: Inhibition of Plasmodium falciparum recombinant falcipain-2; method in brief: as §2
T2 sequence (Q9N6S8 whole entry): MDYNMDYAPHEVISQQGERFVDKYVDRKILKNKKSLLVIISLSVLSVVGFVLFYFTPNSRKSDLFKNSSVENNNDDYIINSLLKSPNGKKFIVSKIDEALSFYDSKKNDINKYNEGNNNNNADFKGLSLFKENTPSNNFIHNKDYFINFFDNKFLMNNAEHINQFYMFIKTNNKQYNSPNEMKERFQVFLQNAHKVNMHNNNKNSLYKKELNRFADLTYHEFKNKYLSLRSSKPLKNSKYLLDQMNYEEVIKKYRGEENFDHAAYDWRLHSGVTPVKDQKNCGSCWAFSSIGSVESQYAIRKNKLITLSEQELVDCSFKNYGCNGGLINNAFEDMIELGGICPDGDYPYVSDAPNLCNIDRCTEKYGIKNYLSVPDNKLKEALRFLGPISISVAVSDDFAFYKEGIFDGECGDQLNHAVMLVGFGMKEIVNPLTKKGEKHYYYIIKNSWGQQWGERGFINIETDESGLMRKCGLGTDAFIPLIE

Vero = assay: Cytotoxicity against Vero cells at 23.8 ug/mL by Neutral red assay; format: cell-based; conditions: chlorocebus sabaeus
Method in brief: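 VERO monkey kidney […] exposed to compounds alongside the antiparasitic assays, viability by Neutral Red uptake; highest concentration tested 23.8 μg/mL; IC50 computed from growth inhibition curve.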

[4] = target: T3, Cysteine protease (Leishmania donovani) (UniProt Q95WR6); assay: Inhibition of Leishmania donovani cysteine protease
T3 sequence (whole entry): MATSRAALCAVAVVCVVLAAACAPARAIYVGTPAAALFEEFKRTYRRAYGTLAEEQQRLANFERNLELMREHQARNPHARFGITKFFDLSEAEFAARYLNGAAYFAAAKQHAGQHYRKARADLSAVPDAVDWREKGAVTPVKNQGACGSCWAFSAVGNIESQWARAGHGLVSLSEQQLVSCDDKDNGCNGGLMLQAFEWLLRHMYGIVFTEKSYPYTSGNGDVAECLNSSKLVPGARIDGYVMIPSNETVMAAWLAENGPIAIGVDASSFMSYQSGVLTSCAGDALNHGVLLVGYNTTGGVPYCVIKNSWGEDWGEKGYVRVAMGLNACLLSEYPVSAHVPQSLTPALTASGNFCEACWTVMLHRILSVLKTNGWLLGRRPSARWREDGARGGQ

Row | SMILES | EC50 (Plasmodium falciparum [1]) | Activity (Leishmania donovani) | IC50 [2] | EC50 (Plasmodium falciparum [3]) | IC50 (Falcipain 2) | Activity (Vero) | Activity [4] | IC50 (Leishmania donovani)
1 | O=C(CNC(=O)[C@@H]1COc2ccccc2O1)N/N=C/c1cccs1 | 68.9 µM | inactive | > 50 µM | 68.9 µM | 26.6 µM | Non-toxic | inactive | –
2 | N#CCC(=O)N/N=C\c1ccc(OCC(=O)Nc2ccc(F)cc2)cc1 | 67.2 µM | inactive | > 50 µM | 59.3 µM | 5.7 µM | Non-toxic | inactive | –
3 | O=C(N/N=C/c1ccccc1O)c1cccc(C(=O)N/N=C/c2ccccc2O)n1 | 6.2 µM | inactive | 10.5 µM | 3.7 µM | 7 µM | Non-toxic | inactive | –
4 | O=C(NCc1ccc(/C=c2/sc3n(c2=O)CCN=3)o1)C(=O)Nc1ccccc1 | > 60 µM | inactive | 11.8 µM | > 60 µM | 6.2 µM | Non-toxic | inactive | –
5 | CCCc1cc(O)nc(SCC(=O)Nc2ccccc2)n1 | > 78.4 µM | inactive | – | > 78.4 µM | – | – | inactive | –
6 | O=C(CSc1nnnn1-c1ccccc1)Nc1ccc(-n2cnnn2)cc1 | 50.1 µM | inactive | 5.4 µM | 62.7 µM | 7.5 µM | Non-toxic | inactive | –
7 | COC(=O)c1ccccc1NC(=O)COC(=O)CSc1nc(C)cc(C)n1 | 61.1 µM | inactive | 12 µM | 61.1 µM | 6.2 µM | Non-toxic | inactive | –
8 | O=C(N/N=C/c1ccc(/C=N/NC(=O)c2ccccc2O)cc1)c1ccccc1O | 34.8 µM | inactive | 27.8 µM | 31.1 µM | 2.2 µM | Non-toxic | inactive | –
9 | OC[C@@H](O)/C=N/Nc1nc(Nc2ccccc2)nc(Nc2ccccc2)n1 | 3.3 µM | – | > 50 µM | 2.5 µM | > 50 µM | Non-toxic | inactive | 1.9 µM
10 | CCCS(=O)(=O)N1CCN(S(=O)(=O)c2ccc3ccccc3c2)CC1 | > 62.2 µM | inactive | 29.6 µM | > 62.2 µM | 12.4 µM | Non-toxic | inactive | –
11 | CCCc1cc(=O)[nH]c(SCC(=O)Nc2ccccc2)n1 | – | – | > 50 µM | – | 59.9 µM | Non-toxic | – | –
12 | OC[C@H](O)/C=N/Nc1nc(Nc2ccccc2)nc(N2CCCCC2)n1 | 5.3 µM | – | > 50 µM | 4.8 µM | 54.6 µM | Non-toxic | inactive | 3.6 µM
13 | C[C@@H]1[C@H](O)[C@@H](C)/C=C/C=C/C=C/C=C/C=C/C=C/C=C/[C@H](O[C@@H]2O[C@H](C)[C@@H](O)[C@H](N)[C@@H]2O)C[C@@H]2O[C@](O)(C[C@@H](O)C[C@@H](O)[C@H](O)CC[C@@H](O)C[C@@H](O)CC(=O)O[C@H]1C)C[C@H](O)[C@H]2C(=O)O [AMPHOTERICIN B] | – | – | – | – | – | – | – | 0.16 µM
14 | CCN(CC)CCCC(C)Nc1ccnc2cc(Cl)ccc12 (stereo not given) [CHLOROQUINE] | 0.28 µM | – | – | 0.009 µM | – | – | – | –
15 | CC(C)C[C@H](NC(=O)[C@H]1O[C@@H]1C(=O)O)C(=O)NCCCCN=C(N)N [E-64] | – | – | 0.035 µM | – | 0.015 µM | – | – | –
16 | C[C@@H]1CC[C@H]2[C@@H](C)C(=O)O[C@@H]3O[C@@]4(C)CC[C@@H]1[C@]32OO4 [ARTEMISININ] | 0.017 µM | – | – | 0.012 µM | – | – | – | –
17 | N=C(N)c1ccc(OCCCCCOc2ccc(C(=N)N)cc2)cc1 [PENTAMIDINE] | – | – | – | – | – | – | – | 2 µM
